# Measurements collected from several papers.
# Compare with care: the assays were run in different laboratories.
# Target: Serine/threonine-protein kinase mTOR (MTOR, Homo sapiens, UniProt P42345)
SMILES,effect on,mode,technique,concentration,quantity,result
COc1ccc2[nH]c3c4[nH]c5ccc(OC)cc5c4c4c(c3c2c1)C(=O)NC4=O,binding,,,1 µM,remaining binding,100%
C=CC(=O)N1CCC([C@@H]2CCNc3c(C(N)=O)c(-c4ccc(Oc5ccccc5)cc4)nn32)CC1,enzyme activity,inhibitor,,1 µM,inhibition,0%
Cc1cc(O)c(-c2ccc([C@@H](C)CN(C)C)cc2)c2c1[nH]c(=O)c1sccc12,cell-free assay,inhibitor,,0.1 µM,inhibition,9.2%
CCCCC(=O)Nc1ccc(-c2ccc3ncn(CCC)c(=O)c3c2)cn1,binding,,competition with immobilised ligand,0.5 µM,remaining binding,67%
CO[C@@H]1[C@H](N(C)C(=O)c2ccccc2)C[C@H]2O[C@]1(C)n1c3ccccc3c3c4c(c5c6ccccc6n2c5c31)C(=O)NC4,enzyme activity,inhibitor,,1 µM,inhibition,0%
C1=C/COCc2cc(ccc2OCCN2CCCC2)Nc2nccc(n2)-c2cccc(c2)COC/1,binding,,,0.1 µM,remaining binding,72%
CN1CCN(C(=O)c2ccc(NC(=O)Nc3ccc(N(C)c4ccnc(Nc5ccc(CS(C)(=O)=O)cc5)n4)cc3)cc2)CC1,binding,,,1 µM,remaining binding,100%
COc1ccc2oc(-c3ccc4nc(N)oc4c3)c/c(=N\c3ccccc3NC(=O)CCN)c2c1,cell-free assay,,,1 µM,remaining signal,7%
